Screening data (PubChem BioAssay)
MPTP block – mitochondrial permeability transition pore inhibitors, primary screen, biochemical, isolated mouse mitochondria, absorbance; inhibition, % at 10 µM; AID 602449, 2012; 360,000 compounds, 1.4% hits; Ca2+ swelling absorbance, 30 min;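 active = inhibition of 50% or more, scaled per plate between neutral and stimulator controls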
SKN-1 inh – suppressors of acrylamide-induced Pgst-4::GFP reporter in worms, primary screen, SKN-1 inhibitor project, whole organism, uHTS, GFP/RFP fluorescence ratio, strain VP596 | 360,000 compounds, 0.49% hits | inhibition, % at 21.8 µM | C. elegans VP596 Pgst-4::GFP/RFP ratio, 24 h | AID 624304, 2012;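 active = interference check ratio from 0.5 to 1.5 plus GFP to RFP signal ratio inhibition reaching or exceeding a fixed threshold, cut at about 30% in these data, passing the limit was not always enough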
ATG4B inhibitor – ATG4B protease inhibitors, primary screen, biochemical, fluorescence, uHTS. Cysteine protease ATG4B (Homo sapiens), Q9Y4P1. ATG4B cleavage of LC3-PLA2, NBD-HPC fluorescence, 1 h. inhibition, % at 8.33 µM. 340,000 compounds, 0.51% hits; in the data active = inhibition above about 40%
Target sequence (Q9Y4P1 whole entry, looked up): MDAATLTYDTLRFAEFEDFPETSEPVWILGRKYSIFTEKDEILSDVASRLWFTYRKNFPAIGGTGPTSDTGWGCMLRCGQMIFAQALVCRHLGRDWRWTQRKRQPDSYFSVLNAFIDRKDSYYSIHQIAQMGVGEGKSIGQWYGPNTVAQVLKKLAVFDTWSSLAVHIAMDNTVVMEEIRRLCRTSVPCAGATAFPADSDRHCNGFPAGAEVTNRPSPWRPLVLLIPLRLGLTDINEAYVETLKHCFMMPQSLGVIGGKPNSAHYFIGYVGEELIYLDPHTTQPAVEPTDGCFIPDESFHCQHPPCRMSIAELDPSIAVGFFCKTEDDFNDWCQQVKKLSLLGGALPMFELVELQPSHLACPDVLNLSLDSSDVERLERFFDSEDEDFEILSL
MT1-MMP act inh – blockers of MT1-MMP proenzyme processing, primary screen, HT1080 RFP-PRO-GFP cells, GFP/RFP fluorescence; Matrix metalloproteinase-14 (Homo sapiens), P50281; GFP/RFP ratio fluorescence, overnight; percent of plate control window, DMSO zero; 360,000 compounds, 0.061% hits; GFP/RFP ratio change, % at 20 µM;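 active = GFP/RFP ratio change of at least 30% with cell ATP level not reduced by more than half and red fluorescence within 50% of control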
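Assay system: HT1080 RFP-PRO-GFP cells | Dosing: 20 µM single dose, 1% DMSO | Incubation: Cells overnight before dosing, compound overnight, 37 °C, 5% CO2 | Evaluation: GFP/RFP fluorescence ratio | Control set: DMSO-only wells and HT1080 RFP-L50D-GFP cell wells as references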
ATG4B confirm – ATG4B protease inhibitors, retest, confirmation, biochemical, fluorescence, single concentration; inhibition, % at 8.33 µM; shares compounds with ATG4B inhibitor; 320 compounds, 92% hits; ATG4B protease fluorescent substrate cleavage assay; in the data active = inhibition above about 39%
PLA2 counter – PLA2 enzyme inhibition, counter-screen for ATG4B inhibitor project, biochemical, single concentration, uHTS hits; shares compounds with ATG4B inhibitor; purified PLA2, NBD-C6-HPC fluorescence, 45 min; inhibition, % at 8.33 µM; 1,600 compounds, 66% hits; in the data active = inhibition above about 50%
Target sequence (P04054 whole entry, looked up): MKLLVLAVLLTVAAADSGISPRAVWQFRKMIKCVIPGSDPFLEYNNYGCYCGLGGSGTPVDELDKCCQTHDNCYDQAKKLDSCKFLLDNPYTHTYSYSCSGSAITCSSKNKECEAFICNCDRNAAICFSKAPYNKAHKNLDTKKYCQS
Of the large screens only hits and unclear results are named; the others gave an inactive call (follow-up assays come after a bar, where shown). Most compounds without a hit are left out; they make up all but 2.3% or so of the library.

CCCCCC(=O)Nc1cc(S(=O)(=O)N2CCOCC2)ccc1Oc1ccc(OCC)cc1	none
O=C1CN(c2nc(-c3cccs3)nc3sc4c(c23)CCCC4)CCN1	ATG4B inhibitor 75.8 | PLA2 counter 87.1
O=NN(CC(=O)NNc1ccccc1)CC(=O)NNc1ccccc1	none (no result: ATG4B inhibitor)
CC(O)CNCCCOc1cccc(C(F)(F)F)c1 (stereo not drawn)	none
N=C1C(c2nc3ccccc3s2)=C(O)CN1C1CCCCC1	none
COC(C/C=C\[C@@H](O)COCc1ccccc1)OC	none
NC(=O)/C(=C\c1ccccc1)NC(=O)/C=C/c1ccccc1	ATG4B inhibitor 46 | ATG4B confirm 76 | PLA2 counter inactive
Cc1noc(C)c1COc1ccc(C(=O)OCC(=O)NCc2ccccc2Cl)cc1	ATG4B inhibitor 45 | ATG4B confirm 64 | PLA2 counter inactive
Oc1ccc(C2C(c3ccccc3)=NN=C(c3ccccc3F)N2O)c(O)c1 (stereo not drawn)	ATG4B inhibitor 63 | PLA2 counter 84
COc1cc(OC)cc(-c2nc3ccccc3c(=O)n2OC(=O)c2ccccc2C)c1	ATG4B inhibitor 45 | ATG4B confirm 67 | PLA2 counter inactive
Cc1nc2nc(C(F)(F)F)[nH]c2nc1C	none (no result: ATG4B inhibitor)
Cc1cc(C)cc(C(O)c2ncc(-c3cccc(C(F)(F)F)c3)[nH]2)c1 (stereo not drawn)	none (no result: ATG4B inhibitor)
O=C(Nc1cccc(Cl)c1N1CCCC1)c1cccc(-c2cc3ccccc3oc2=O)c1	ATG4B inhibitor 50 | ATG4B confirm 59 | PLA2 counter inactive
COc1ccc(S(=O)(=O)N(C)C[C@H]2Oc3ccc(NC(=O)Nc4ccc5c(c4)OCO5)cc3C(=O)N([C@H](C)CO)C[C@@H]2C)cc1	none
O=C(NCc1cccc(C(F)(F)F)c1)c1cc(Cl)ccc1Cl	none
COc1ccc2c(CC(=O)Nc3ccc(OC)nc3)coc2c1	none
CN1C(=O)[C@H]2[C@@H](/C=C/c3ccccc3)N3C(=O)CN(Cc4ccc(-c5ccccc5)cc4)C(=O)[C@@]3(Cc3ccccc3)[C@H]2C1=O	none
Cc1cccc(CSc2nnc(-c3cccs3)n2Cc2ccco2)c1	ATG4B inhibitor 67.7 | PLA2 counter 67.0
O=C(Cc1ccccc1[N+](=O)[O-])N1CCc2ccccc2C1	none
Cc1ccsc1/C=C/C1=Cc2c(sc(NC(=O)CSc3n[nH]c(N)n3)c2C#N)C(C)(C)C1	ATG4B inhibitor 66 | PLA2 counter 52
NC(=O)/C(=C/c1ccco1)NC(=O)/C=C/c1ccccc1	ATG4B inhibitor 50 | PLA2 counter 68
CCN1C(C(=O)c2ccccc2)=C(Nc2ccccc2C)c2ccccc2S1(=O)=O	ATG4B inhibitor 51 | PLA2 counter 55
O=C(N/N=C/c1ccccc1O)NC12CC3CC(CC(C3)C1)C2	none
Cc1ccc(/C=C2\SC(=S)N(C(Cc3ccccc3)C(=O)O)C2=O)cc1 (stereo not drawn)	ATG4B inhibitor 48 | ATG4B confirm 79 | PLA2 counter inactive
Cc1nn(CCCC(=O)NCCc2ccccc2)c(C)c1[N+](=O)[O-]	none
Cc1ccc2c(c1)sc(C)[n+]2CCCS(=O)(=O)[O-]	none
Cc1ccc(S(=O)(=O)Nc2ccc(-c3nnc(SCc4ccccc4Cl)o3)cc2)cc1	ATG4B inhibitor 52 | PLA2 counter inactive
COc1cccc(CCNC(=O)c2cc(COc3ccc(C)c(C)c3)on2)c1OC	none (no result: ATG4B inhibitor)
C=CCN1C(c2ccc(Br)cc2)=CS/C1=C(\C#N)c1nnc(N2CCOCC2)n1-c1ccccc1	ATG4B inhibitor 52.2 | PLA2 counter 69.0
C(#CC1CCCCC1)c1ccc2c(c1)COc1c3ccccc3nn1-2	none
CC(C)Oc1ccc(C(CC(=O)NCc2ccco2)c2ccccc2)cc1 (stereo not drawn)	ATG4B inhibitor 43.9 (no result: MT1-MMP act inh) | ATG4B confirm 64.7 | PLA2 counter inactive
Cc1ccc(OCc2nnc(SCC(=O)c3ccccc3)n2Cc2ccco2)cc1	ATG4B inhibitor 60 | PLA2 counter 63
CC(=O)CCc1ccc(Oc2nc(-c3cccnc3)nc3ccccc23)cc1	none
O=C(Nc1cccc(F)c1)Nc1ccc2c(c1)C(=O)OC2	none
CN(C)S(=O)(=O)c1cccc(-c2csc(=Nc3ccccc3)n2CCCN2CCOCC2)c1	none
Cc1[nH]n2c(=O)cc(-c3ccc([N+](=O)[O-])cc3)nc2c1-c1ccccc1	none
Cc1cc(C(=O)N/N=C\c2cc(C(C)(C)C)ccc2O)n[nH]1	ATG4B inhibitor 46.8 | PLA2 counter 55.0
COc1cc(/C=C/C(=O)O)cc(S(=O)(=O)Nc2cc(Cl)c(Cl)cc2Cl)c1OC	ATG4B inhibitor 41.1 | ATG4B confirm 52.1 | PLA2 counter inactive
CCOc1ccc(S(=O)(=O)Nc2nc3ccccc3nc2N2CCN(C)CC2)cc1	none
C(=C\c1nc(-c2ccccc2)no1)/c1ccccc1	none
CCOC(=O)Cc1csc(NC(=O)C(CC(C)C)NC(=O)C2CCCCC2)n1 (stereo not drawn)	none
CC(C)CCN(C(=O)c1cc(=O)[nH]c2ccccc12)c1c(N)n(Cc2ccccc2)c(=O)[nH]c1=O	none
O=C(Nc1nc(-c2cccs2)c(-c2cccs2)s1)C1CCCC1	ATG4B inhibitor 50 | PLA2 counter 60
Cc1ccc(S(=O)(=O)N2CCN(C(=O)c3nn(C(C)C)c(=O)c4ccccc34)CC2)cc1C	none
O=C(CCN1C(=O)/C(=C/c2ccco2)SC1=S)Nc1ccc(O)cc1C(=O)O	ATG4B inhibitor 43 | PLA2 counter inactive
N=C1/C(=C\c2ccc(OC(=O)c3ccccc3Cl)cc2)C(=O)N=C2SC(N3CCOCC3)=NN12	ATG4B inhibitor 58 | PLA2 counter 52
O=C1/C(=C/c2cccs2)SC(=S)N1CCC(=O)N1CCCCC1CCO (stereo not drawn)	none
Nc1ccc(-c2nc3ccccc3[nH]2)cc1	none
Cc1nn(CCCC(=O)Nc2cc(Oc3ccccc3)cc([N+](=O)[O-])c2)c(C)c1[N+](=O)[O-]	ATG4B inhibitor 53.2 | PLA2 counter 63.0
N#Cc1cc([N+](=O)[O-])ccc1NC(=O)CSc1n[nH]c(=O)[nH]c1=O	none
C=CCn1c(=O)c2ccccc2n2c(SCc3c(C(=O)OCC)oc4ccccc34)nnc12	none
